# Source: PubChem BioAssay
# The list is not random: actives were taken first. Their share in the collection is about 2.3%.
# CSN deneddyl inh = inhibitors of human CSN-mediated cullin deneddylation; Q92905; Purified CSN, SCF-Nedd8-OG deneddylation, fluorescence polarization; inhibition, % at 12.5 µM; actives 0.38% (n = 360,000);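 active means pattern-corrected inhibition above about 35%, with an unprinted fluorescence ratio check between 0.5 and 1.5, limit read from the data, passing the limit was not always enough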
#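 Assay system: purified human Csn5 enzyme expressed in HEK293T cells; measure: % inhibition; also added: SCFSkp2-Nedd8OG substrate at 10 nM final; technique: fluorescence polarization; times: reaction 90 min, room temperature; medium: Tris buffer pH 7.5, NaCl, DTT, Tween-20, trehalose, ovalbumin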
# TPT1 inhibitor = C. albicans TPT1 enzyme inhibition | recombinant caTPT1, FP RNA substrate dephosphorylation | inhibition, % at 5 µM | actives 0.81% (n = 300,000);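 active means inhibition above the mean of all tested compounds plus 3 SD, set per screening campaign, cut at about 24% in these data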
# Myeloid diff MLP = promotes myeloid progenitor differentiation | ER-HoxA9 myeloid progenitors, lysozyme-GFP differentiation, flow cytometry | calls only at 10 µM | actives 1% (n = 360,000) | AID 624256;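 active means normalized GFP-positive differentiation at or above the plate's own cutoff, the solvent-only control mean plus 3 SD; inconclusive means no clear call, values can overlap the other calls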;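 further: cells exposed to compound for four days before flow analysis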
# Rpn11 block = inhibitors of human proteasome Rpn11 | O00487 | human 26S proteasome, Ub4-pepOG fluorescence polarization; 20S core pre-blocked with epoxomicin | inhibition, % at 20 µM | actives 0.59% (n = 360,000) | AID 588493;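 active means inhibition at 20 µM, scaled to each plate's controls, above about 33%, limit read from the data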
# HNF4A DNA FP = change in binding of human HNF4 alpha to DNA | HNF4a-FITC DNA binding, fluorescence polarization, 1 h | P41235 | AID 1224865 | activity change, % at 10 µM | actives 0.3% (n = 360,000); in the data active means activity change above about 30%, passing the limit was not always enough
# TPT1 inh confirm = confirmation of Candida albicans TPT1 inhibitors; AID 2149; actives 74% (n = 2,400); shares compounds with TPT1 inhibitor; inhibition, % at 5 µM; recombinant caTPT1, fluorescence polarization, RNase T1 coupled;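 active means inhibition above the primary screen limit, the mean inhibition of all tested compounds plus 3 SD, cut at about 25% in these data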
# RNase T1 inh = RNase T1 inhibition in TPT1 counter-screen | actives 83% (n = 2,400) | shares compounds with TPT1 inhibitor | RNase T1 cleavage, fluorescence polarization, 1536-well | inhibition, % at 5 µM | AID 2153;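 active means inhibition above the solvent-only control well mean plus 3 SD, limit set per screening run, cut at about 23% in these data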;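 further: inhibitors block cleavage so intact labeled substrate keeps polarization high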
# Rpn11 inh conf = confirmation of human proteasome Rpn11 inhibitors; inhibition, % at 20 µM; purified human 26S proteasome, Ub4-pepOG fluorescence polarization; proteasome pretreated with epoxomicin; actives 29% (n = 1,900); shares compounds with Rpn11 block; AID 602318
# MMP-2 inh = blocks human MMP-2, flagging nonselective RPN11 hits | recombinant MMP-2, FRET peptide cleavage fluorescence | actives 4% (n = 1,900) | inhibition, % at 20 µM | shares compounds with Rpn11 block;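 further: human MMP-2 activated beforehand with APMA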
# Target sequence (P08253 whole entry, looked up): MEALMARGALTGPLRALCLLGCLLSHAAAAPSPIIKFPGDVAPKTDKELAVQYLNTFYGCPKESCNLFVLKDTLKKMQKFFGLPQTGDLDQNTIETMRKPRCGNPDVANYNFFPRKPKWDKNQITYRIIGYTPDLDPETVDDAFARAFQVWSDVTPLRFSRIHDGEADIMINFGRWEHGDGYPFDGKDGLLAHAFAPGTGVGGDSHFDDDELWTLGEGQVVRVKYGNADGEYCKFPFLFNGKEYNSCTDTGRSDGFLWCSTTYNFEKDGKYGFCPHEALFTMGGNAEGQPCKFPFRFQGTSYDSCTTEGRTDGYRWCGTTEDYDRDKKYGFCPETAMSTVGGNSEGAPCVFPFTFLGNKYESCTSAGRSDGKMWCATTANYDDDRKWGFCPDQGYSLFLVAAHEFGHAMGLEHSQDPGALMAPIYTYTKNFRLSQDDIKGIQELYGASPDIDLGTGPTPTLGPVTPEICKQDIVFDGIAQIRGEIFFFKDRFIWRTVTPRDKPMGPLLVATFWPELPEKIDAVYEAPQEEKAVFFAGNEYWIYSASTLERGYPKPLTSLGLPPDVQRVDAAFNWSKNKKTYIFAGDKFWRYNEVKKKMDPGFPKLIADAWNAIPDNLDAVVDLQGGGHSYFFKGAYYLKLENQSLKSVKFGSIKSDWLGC
# Thrombin FP = thrombin (bovine) inhibition counter-screen; shares compounds with Rpn11 block; bovine thrombin cleavage of Ub4-pepOG, fluorescence polarization; inhibition, % at 20 µM; actives 13% (n = 1,900);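 active means mean inhibition at least 40% at 20 µM, or signal 3 deviations below plate average, so some actives read negative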
# Myeloid diff = compounds promoting myeloid differentiation; shares compounds with Myeloid diff MLP; ER-HoxA9 myeloid progenitors, GFP/Mac1 double-positive flow; calls only; actives 2% (n = 2,300); AID 651706;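 active means share of green or green-and-red cells above 9 and 9% in run 1 or 4 and 3% in run 2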
# GFP autofluor = compound fluorescence in myeloid differentiation counter-screen. ER-HoxA9 myeloid progenitors, no estrogen, GFP autofluorescence flow cytometry; vehicle wells 0%, positive control 100%. shares compounds with Myeloid diff MLP. fluorescence response, % (test concentration not listed). actives 7.4% (n = 2,300). AID 651707;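 active means over 5% cells positive for green fluorescent reporter, or over 2% positive for both it and APC stain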
# HNF4A confirm = change in binding of human HNF4 alpha to DNA, retest. shares compounds with HNF4A DNA FP. HNF4A-FITC DNA binding, fluorescence polarization, 1 h. activity change, % at 12.5 µM. actives 99% (n = 210); call rule not given here
# A number is an active result; - = inactive; ? = inconclusive; . = no result given; + = active, no number. Unless noted, no stated cut-off is given here; in the data, active means inhibition above about 40%; inactive means the rest.
SMILES,CSN deneddyl inh,TPT1 inhibitor,Myeloid diff MLP,Rpn11 block,HNF4A DNA FP,TPT1 inh confirm,RNase T1 inh,Rpn11 inh conf,MMP-2 inh,Thrombin FP,HNF4A confirm,others
COc1ccc(N=NC2=C(O)CC(C)(C)CC2=O)c(OC)c1,-,60,-,94,51,61,75,88,-,69,.,
Cc1cc(C)c(-n2c(SCCS(=O)(=O)c3ccc(F)cc3)n[nH]c2=O)c(C)c1,-,-,-,-,-,.,.,.,.,.,.,
O=C(CCCc1ccccc1)N=C1SC2CS(=O)(=O)CC2N1c1ccccc1F (stereo not drawn),-,-,-,-,-,.,.,.,.,.,.,
Cc1ccccc1NC(=O)/C=C1\SC(=O)NC1=O,-,-,-,-,-,.,.,.,.,.,.,
OC[C@@H]1CN(Cc2cccnc2)C[C@H](n2cnc3c(NC4CCCC4)ncnc32)O1,-,.,-,-,-,.,.,.,.,.,.,
COc1ccccc1N1C(=O)S/C(=C\c2ccc(C)s2)C1=O,-,34,-,96,43,38,53,57,-,-,76,Myeloid diff=-;GFP autofluor=-
CN(C)c1cccc2c(S(=O)(=O)NC(=O)[C@H]3O[C@@H](n4cnc5c(N)ncnc54)[C@H](O)[C@@H]3O)cccc12,-,.,-,-,-,.,.,.,.,.,.,
Cc1ccc(OCC(=O)Nc2c(C)ccc3nsnc23)cc1,-,-,-,-,-,.,.,.,.,.,.,
COc1ccc(C)cc1Nc1n[n+](-c2ccccc2)c(-c2ccc(N(C)C)cc2)s1,-,51,-,60,68,90,99,75,-,127,.,
COc1ccccc1NC(=O)c1ccc(Br)c(S(=O)(=O)N2CCCC2)c1,-,-,?,-,-,.,.,.,.,.,.,
CC1Nc2ccc(C(=O)NC3CCCCC3)cc2NC1=O (stereo not drawn),57,34,+,.,61,39,48,.,.,.,49,
N#Cc1ccc(-c2cccnc2)nc1SCC(=O)Nc1sc2c(c1C#N)CCC2,-,46,-,48,-,-,29,-,-,-,.,
COc1ccc(CN2CC[C@H]3C=CC[C@@H](C(=O)Nc4ccc(Cl)c(C(F)(F)F)c4)[C@H]3C2=O)cc1OC,-,-,-,-,-,.,.,.,.,.,.,Myeloid diff=-;GFP autofluor=-
CCOC(=O)N1CCN(C(=O)COC(=O)c2cc(C)ccc2C)CC1,-,.,-,-,-,.,.,.,.,.,.,
Cc1ccccc1C(=O)/C=C1/SCC(=O)N1C,46,27,-,71,38,-,28,49,-,-,59,
CCOC(=O)c1ccc(-n2cnc(-c3ccc([N+](=O)[O-])cc3)c2)cc1,-,.,-,-,-,.,.,.,.,.,.,
CN1CCc2c(sc(NC(=O)c3ccc(S(=O)(=O)N4CCCC4)cc3)c2C(N)=O)C1,-,116,-,.,36,133,134,.,.,.,32,
Cc1ccc(/C=[N+](/C)[O-])cc1,-,-,-,-,-,.,.,.,.,.,.,Myeloid diff=-;GFP autofluor=-
Cc1sc2nc(CSc3nnnn3-c3ccc(Cl)cc3)[nH]c(=O)c2c1C,-,31,+,.,38,40,49,.,.,.,33,
COc1ccc(-c2ccc(C#N)c(SCC(=O)Nc3sc4c(c3C#N)CCC4)n2)cc1,-,-,-,-,-,.,.,.,.,.,.,
COc1ccc(NC(=O)N(C)C[C@H]2Oc3ccc(NC(=O)Cn4cnnn4)cc3C(=O)N([C@H](C)CO)C[C@@H]2C)cc1,-,.,-,-,-,.,.,.,.,.,.,
CN(C(=O)COC(=O)c1ccc([N+](=O)[O-])cc1N)c1ccccc1,42,84,-,-,43,75,82,.,.,.,92,
CN(C)S(=O)(=O)c1ccc(N2C(=O)CC2(/C=C/c2ccccc2)C(=O)NC2CCCC2)cc1 (stereo not drawn),-,-,-,-,-,.,.,.,.,.,.,
Cn1cccc1/C=C1\SC(=S)N(NC(=O)c2cccc(Cl)c2)C1=O,36,86,-,.,61,98,111,.,.,.,97,
N#CCC(=O)Nc1ccc(C(=O)NCC(c2ccco2)N2CCCCC2)cc1 (stereo not drawn),42,48,+,.,67,56,66,.,.,.,44,
SMILES,CSN deneddyl inh,TPT1 inhibitor,Myeloid diff MLP,Rpn11 block,HNF4A DNA FP,TPT1 inh confirm,RNase T1 inh,Rpn11 inh conf,MMP-2 inh,Thrombin FP,HNF4A confirm,others
N#Cc1ccc(-c2cccnc2)nc1SCC(=O)c1ccccc1,-,67,+,.,46,66,74,.,.,.,49,
CNC(=O)c1c(NC(=O)c2ccc(S(=O)(=O)N3CCCc4ccccc43)cc2)sc2c1CCN(C)C2,-,103,+,.,32,79,88,.,.,.,.,Myeloid diff=+;GFP autofluor=-
CCOc1ccc(C(c2c(NC(=O)c3ccccc3)sc(C)c2C)N2CCN(C)CC2)cc1 (stereo not drawn),-,-,-,-,-,.,.,.,.,.,.,
CCCCNC(=O)c1nc(C2CCNCC2)oc1-c1ccccc1,-,.,-,.,-,.,.,.,.,.,.,
Cc1cccc(NNC(=O)c2c(F)cccc2Cl)c1,-,-,-,-,-,.,.,.,.,.,.,
Cc1ccc(S(=O)(=O)CCSc2n[nH]c(=O)n2-c2ccccc2)cc1,-,-,-,-,-,.,.,.,.,.,.,Myeloid diff=-;GFP autofluor=-
CN1C(=O)/C(=C\C=C2/CCCN2C)N(C)C1=S,-,60,-,77,62,88,102,74,-,60,93,
O=C(CCCSc1nc2ccccc2[nH]1)NCc1ccccc1,-,-,-,-,-,.,.,.,.,.,.,
COc1ccc(S(=O)(=O)N(C)C[C@@H]2Oc3cc(C#CC4CCCCC4)ccc3S(=O)(=O)N([C@@H](C)CO)C[C@@H]2C)cc1,-,.,-,-,-,.,.,.,.,.,.,Myeloid diff=-;GFP autofluor=-
Nc1nnc(SCc2nc3scc(-c4ccccc4)c3c(=O)[nH]2)s1,-,36,-,70,45,41,54,70,-,60,56,
COc1ccc2c(/C=N/Nc3ccc(C(=O)O)cc3)c[nH]c2c1,-,56,-,.,52,39,50,.,.,.,35,
CC(C)(C)NCC(O)Cn1cc(C=O)c2ccccc21 (stereo not drawn),-,-,-,-,-,.,.,.,.,.,.,Myeloid diff=-;GFP autofluor=-
CN1CCN(/N=C/c2ccc(-c3ccc([N+](=O)[O-])cc3Cl)o2)CC1,-,30,-,60,-,35,49,-,-,-,.,
CN(C)c1ccc(/C=N/N=C2/NC(=O)/C(=C/c3ccc([N+](=O)[O-])cc3)S2)cc1,-,44,+,-,-,49,63,.,.,.,.,Myeloid diff=-;GFP autofluor=95
